Key:
[1] = biological target: GABA-A receptor; anion channel; assay: Binding affinity against benzodiazepine receptor (BzR) in rat cortical membranes determined by competition experiments with radiolabeled [3H]flunitrazepam (Fnz); assay type: cell membranes
[2] = biological target: GABA-A receptor; anion channel (Rattus norvegicus) (UniProt O09028+P15431+P18506+P18508+P19969+P20236+P23574+P23576+P28471+P28473+P30191+P62813+P63079+P63138+Q91ZM7+Q9ES14)
[3] = system: Rattus norvegicus; assay: Ability to antagonize metrazole-induced seizures (clonic and tonic) in rats after intraperitoneal injection; conditions: ip
[4] = species: Mus musculus; assay: Acute electroshock physical dependence activity (drug MA50/V122 MA50); assay type: functional
How it was run: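 Male CF-1 mice, 10/group, dosed sc twice daily for 3 days (0800, then 2 times that dose at 1600). Flumazenil 2.5 mg/kg iv in 5% aqueous N,N-dimethylacetamide given 24 h after the last dose. 5 min later electroshock seizure threshold estimated by up-down method (0.05 log steps; transpinnal 0.6 ms pulses, 100 Hz, 0.2 s). Comparison is against a saline-treated, flumazenil-injected control group.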

[5] = species: Mus musculus; assay: Compound was tested for ethanol potentiation expressed as the loss of traction response (muscle relaxation); assay type: functional
How it was run: (§1)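 Male CF-1 mice given 50% aqueous ethanol orally (7.5 mL/kg) plus test compound sc in 0.25% aqueous methyl cellulose (10 mL/kg). Tested 30 min later. Traction: hindlimb placed on wire within 10 s when suspended by forepaws. Righting: rolls onto feet within 10 s when released on its back. Six mice per dose; ED50s determined.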

[6] = species: Mus musculus; assay: Antagonism of benzodiazepine traction in mice; assay type: functional
How it was run: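 Male CF-1 mice given triazolam 1 mg/kg ip together with test compound ip, starting at 100 mg/kg, in 0.25% aqueous methyl cellulose. Dose-response run on 0.5 log scale. Loss of traction scored 15 min later. Absence of the expected loss marks antagonism. ED50 taken from lower doses.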

[7] = species: Mus musculus; assay: Compound was tested for ethanol potentiation expressed as loss of righting reflex (anesthesia); assay type: functional; how it was run: as §1
[8] = biological target: GABA A receptor alpha-3/beta-2/gamma-2 (Rattus norvegicus) (UniProt P18508+P20236+P63138); assay: In vitro efficacy as change in chloride current against GABA-A alpha-3-beta-2-gamma-2 subunit expression; assay type: functional

`CC(C)n1c(=O)c2c(-c3ccccc3)ncn2c2ccccc21` showed a Ki [1] of 0.0385 µM, a TBPS shift [2] of 0.31 and an ED50 [3] of over 50 mg/kg.
Molecule `O=C(N1CCCC1)N1Cc2c(-c3ccc(F)cc3)ncn2-c2ccccc21` has a Ki [1] of 0.00097 µM, an Activity [4] of 0.88 and an ED50 [5] of 0.34 mg/kg. For the same molecule, the ED50 [6] was over 30 mg/kg, the ED50 [7] was over 30 mg/kg and the TBPS shift [2] was 0.64. The ED50 [3] was 14.8 mg/kg.
`CCNC(=O)N1Cc2c(-c3ccc(F)cc3)ncn2-c2ccccc21` was tested, and the Ki [1] was 0.0486 µM, the TBPS shift [2] was 0.42 and the ED50 [3] was over 50 mg/kg.
`O=C(N1CCOCC1)N1Cc2c(-c3ccc(F)cc3)ncn2-c2ccc(Cl)cc21` was tested, and the Ki [1] was 0.0152 µM, the Activity [4] was 0.62 and the ED50 [5] was 11 mg/kg. The ED50 [6] was over 30 mg/kg, the ED50 [7] was 27 mg/kg and the TBPS shift [2] was 1.05. It also gave an ED50 [3] of 0.76 mg/kg.
Molecule `Cc1ccc(-c2ncn3c2CN(C(=O)N2CCCC2)c2ccccc2-3)cc1` has a Ki [1] of 0.00154 µM and a TBPS shift [2] of 1.19.
`Cc1ccc(-c2ncn3c2C(C)(C)N(C(=O)N2CCCC2)c2ccccc2-3)cc1` gave a Ki [1] of 0.035 µM, a TBPS shift [2] of 1.05 and an ED50 [3] of 17.7 mg/kg.
`CC(C)n1c(=O)c2c(-c3ccc(F)cc3)ncn2c2cccc(Cl)c21` gave a Ki [1] of 0.0146 µM, a Cl - current change [8] of 3.4 and a TBPS shift [2] of 2.04. For the same molecule, the ED50 [3] was 0.9 mg/kg.
`CC(C)n1c(=O)c2c(-c3ccccc3)ncn2c2ccc(F)cc21` gave a Ki [1] of 0.0396 µM, a TBPS shift [2] of 0.77 and an ED50 [3] of over 50 mg/kg.
`COc1ccc(-c2ncn3c2c(=O)n(C(C)C)c2c(C)cccc23)cc1` gave a Ki [1] of 0.0497 µM, a Cl - current change [8] of 1.3 and a TBPS shift [2] of 0.92. It also gave an ED50 [3] of 3.1 mg/kg.
With `NC(=O)N1Cc2c(-c3ccc(F)cc3)ncn2-c2ccccc21` the Ki [1] was 0.216 µM, the TBPS shift [2] was 0.29 and the ED50 [3] was over 50 mg/kg.
With `CC1CN(C(=O)N2Cc3c(-c4ccc(F)cc4)ncn3-c3ccc(F)cc32)CC(C)N1` (configuration not stated) the Ki [1] was 0.00249 µM, the ED50 [6] was over 30 mg/kg and the TBPS shift [2] was 0.72. It also gave an ED50 [3] of 0.5 mg/kg.
For `CN1C(=O)CN=C(c2ccccc2)c2cc(Cl)ccc21` [DIAZEPAM], the Activity [4] was 18.2, the ED50 [5] was 0.54 mg/kg and the ED50 [7] was 0.86 mg/kg. For the same molecule, the ED50 [3] was 0.5 mg/kg.
Molecule `CC1CN(C(=O)N2Cc3c(-c4ccc(F)cc4)ncn3-c3ccc(F)cc32)CC(C)N1C` (configuration not stated) has an Activity [4] of 0.59, a TBPS shift [2] of 0.64 and an ED50 [3] of 1.3 mg/kg.
In the case of `O=C(N1CCCCC1)N1Cc2c(-c3ccccc3)ncn2-c2ccccc21`, the Ki [1] is reported as 0.00165 µM, the Activity [4] is reported as 0.82 and the ED50 [5] is reported as 0.5 mg/kg. For the same molecule, the ED50 [6] was over 30 mg/kg, the ED50 [7] was over 30 mg/kg and the TBPS shift [2] was 0.52. For the same molecule, the ED50 [3] was 4.5 mg/kg.
`O=C(N1CCCC1)N1Cc2c(-c3ccccc3)ncn2-c2ccccc21` was tested, and the TBPS shift [2] was 0.69.
Molecule `O=C(N1CCOCC1)N1Cc2c(-c3ccc(F)cc3)ncn2-c2ccccc21` has a Ki [1] of 0.00161 µM, an Activity [4] of 0.67 and a TBPS shift [2] of 0.54. It also gave an ED50 [3] of 0.3 mg/kg.
For `Cc1ccc(-c2ncn3c2CN(C(=O)N(C)C)c2ccccc2-3)cc1`, the Ki [1] was 0.0111 µM, the Activity [4] was 0.87 and the ED50 [3] was 4.4 mg/kg.
For `COc1ccc(-c2ncn3c2c(=O)n(C(C)C)c2ccccc23)cc1`, the Ki [1] was 0.0317 µM, the ED50 [5] was over 30 mg/kg and the ED50 [7] was over 30 mg/kg. It also gave a TBPS shift [2] of 0.75 and an ED50 [3] of 12.5 mg/kg.
Work on `CC1CN(C(=O)N2Cc3c(-c4ccc(F)cc4)ncn3-c3ccccc32)CC(C)N1` (configuration not stated) yielded a Ki [1] of 0.00585 µM, an Activity [4] of 0.7 and an ED50 [5] of 4 mg/kg. For the same molecule, the ED50 [6] was over 30 mg/kg, the ED50 [7] was over 30 mg/kg and the TBPS shift [2] was 0.75. The ED50 [3] was 1.1 mg/kg.
For `CN(C)C(=O)N1Cc2c(-c3ccc(F)cc3)ncn2-c2ccccc21`, the Ki [1] was 0.00296 µM, the Activity [4] was 0.87 and the ED50 [5] was 11 mg/kg. It also gave an ED50 [6] of 4.9 mg/kg, an ED50 [7] of over 30 mg/kg and a TBPS shift [2] of 0.53. The ED50 [3] was 4.4 mg/kg.
`CC(C)n1c(=O)c2c(-c3cccc(F)c3)ncn2c2ccccc21` was tested, and the Ki [1] was 0.48 µM, the TBPS shift [2] was 0.31 and the ED50 [3] was over 50 mg/kg.
In the case of `Cc1ccc(-c2ncn3c2c(=O)n(C(C)C)c2ccccc23)cc1`, the Ki [1] is reported as 0.174 µM, the TBPS shift [2] is reported as 1.09 and the ED50 [3] is reported as over 50 mg/kg.
In the case of `CC1(C)c2c(-c3ccc(F)cc3)ncn2-c2ccccc2N1C(=O)N1CCCC1`, the Ki [1] is reported as 0.0126 µM, the TBPS shift [2] is reported as 0.6 and the ED50 [3] is reported as over 50 mg/kg.
For `CN(C)C(=O)N1Cc2c(-c3ccccc3)ncn2-c2ccccc21`, the Ki [1] was 0.00341 µM and the TBPS shift [2] was 0.4.
`CC1CN(C(=O)N2Cc3c(-c4ccc(F)cc4)ncn3-c3cccc(Cl)c32)CC(C)N1` (configuration not stated) gave a Ki [1] of 0.0334 µM, an ED50 [6] of over 30 mg/kg and a TBPS shift [2] of 0.31. It also gave an ED50 [3] of 1.8 mg/kg.
`CC1CN(C(=O)N2Cc3c(-c4ccc(F)cc4)ncn3-c3cccc(Cl)c32)CC(C)N1C` (configuration not stated) was tested, and the Ki [1] was 0.0474 µM, the Activity [4] was 0.8 and the ED50 [6] was over 30 mg/kg. For the same molecule, the TBPS shift [2] was 0.62 and the ED50 [3] was 1.8 mg/kg.
For `COC(=O)N1Cc2c(-c3ccc(F)cc3)ncn2-c2ccccc21`, the Ki [1] was 0.0472 µM, the TBPS shift [2] was 0.53 and the ED50 [3] was over 50 mg/kg.
`CN(C)C(=O)N1c2ccccc2-n2cnc(-c3ccccc3)c2C1(C)C` was tested, and the Ki [1] was 0.478 µM and the TBPS shift [2] was 0.45.
Molecule `COc1ccccc1-c1ncn2c1c(=O)n(C(C)C)c1ccccc12` has a Ki [1] of over 10 µM.
With `COc1ccc(-c2ncn3c2c(=O)n(C(C)C)c2cc(F)ccc23)cc1` the Ki [1] was 0.0815 µM, the TBPS shift [2] was 0.97 and the ED50 [3] was over 50 mg/kg.
Molecule `CC(C)n1c(=O)c2c(-c3ccc(C(F)(F)F)cc3)ncn2c2ccccc21` has a Ki [1] of over 10 µM, a Cl - current change [8] of 0.36 and a TBPS shift [2] of 0.36.
Work on `CC(C)OC(=O)N1Cc2c(-c3ccc(F)cc3)ncn2-c2ccccc21` yielded a Ki [1] of 0.0508 µM, an Activity [4] of 0.83 and an ED50 [5] of over 30 mg/kg. For the same molecule, the ED50 [6] was over 30 mg/kg, the ED50 [7] was over 30 mg/kg and the TBPS shift [2] was 0.93. It also gave an ED50 [3] of 6.3 mg/kg.
Work on `Cc1ccc(-c2ncn3c2C(C)(C)N(C(=O)N(C)C)c2ccccc2-3)cc1` yielded a Ki [1] of 0.334 µM, a TBPS shift [2] of 0.71 and an ED50 [3] of over 50 mg/kg.
`O=C(N1CCOCC1)N1Cc2c(-c3ccc(F)cc3)ncn2-c2ccc(F)cc21` was tested, and the Ki [1] was 0.00216 µM, the Activity [4] was 0.7 and the ED50 [5] was 5 mg/kg. The ED50 [6] was over 30 mg/kg, the ED50 [7] was 17 mg/kg and the TBPS shift [2] was 0.7. The ED50 [3] was 0.14 mg/kg.
With `O=C(c1ccccc1F)N1Cc2c(-c3ccc(F)cc3)ncn2-c2ccccc21` the Ki [1] was 0.0424 µM and the TBPS shift [2] was 0.84.
`O=C(c1ccc(F)cc1)N1Cc2c(-c3ccc(F)cc3)ncn2-c2ccccc21` showed a Ki [1] of 0.0205 µM, a TBPS shift [2] of 0.82 and an ED50 [3] of 29.7 mg/kg.
With `COc1ccc(-c2ncn3c2CN(C(=O)N2CC(C)NC(C)C2)c2ccccc2-3)cc1` (configuration not stated) the Ki [1] was 0.00139 µM, the Activity [4] was 0.47 and the ED50 [6] was over 30 mg/kg. It also gave a TBPS shift [2] of 0.31 and an ED50 [3] of 0.8 mg/kg.
For `CC(C)n1c(=O)c2c(-c3ccc(F)cc3)ncn2c2ccc(F)cc21`, the Ki [1] was 0.0594 µM, the TBPS shift [2] was 0.8 and the ED50 [3] was over 50 mg/kg.
In the case of `O=C(c1cccc(F)c1)N1Cc2c(-c3ccc(F)cc3)ncn2-c2ccccc21`, the Ki [1] is reported as 0.00591 µM, the Activity [4] is reported as 0.87 and the TBPS shift [2] is reported as 1.06. The ED50 [3] was 1.3 mg/kg.
`O=C(N1CCOCC1)N1Cc2c(-c3ccc(F)cc3)ncn2-c2cccc(Cl)c21` showed a Ki [1] of 0.00297 µM, an Activity [4] of 0.86 and a TBPS shift [2] of 0.44. The ED50 [3] was 3.7 mg/kg.
`CC1CN(C(=O)N2Cc3c(-c4ccc(F)cc4)ncn3-c3ccccc32)CC(C)N1C` (configuration not stated) gave a Ki [1] of 0.0132 µM, an Activity [4] of 0.8 and an ED50 [6] of over 30 mg/kg. For the same molecule, the TBPS shift [2] was 0.31 and the ED50 [3] was 13 mg/kg.
In the case of `CC(C)n1c(=O)c2c(-c3ccc(Cl)cc3)ncn2c2ccccc21`, the TBPS shift [2] is reported as 0.74 and the ED50 [3] is reported as over 50 mg/kg.
For `CC(C)(C)NC(=O)N1Cc2c(-c3ccc(F)cc3)ncn2-c2ccccc21`, the Ki [1] was 0.283 µM, the TBPS shift [2] was 1.02 and the ED50 [3] was over 50 mg/kg.
Work on `CN(C)C(=O)N1c2ccccc2-n2cnc(-c3ccc(F)cc3)c2C1(C)C` yielded a Ki [1] of 0.163 µM, a TBPS shift [2] of 0.49 and an ED50 [3] of over 50 mg/kg.

Reference: ChEMBL document CHEMBL1129651, “3-Phenyl-substituted imidazo[1,5-alpha]quinoxalin-4-ones and imidazo[1,5-alpha]quinoxaline ureas that have high affinity at the GABAA/benzodiazepine receptor complex” (J Med Chem, 1996)
